Results from article PMC10582678 (Clinical and Translational Science, 2023).

Key:
[1] = Preclinical safety in rats; type: in vivo; conditions: stated in introduction
[2] = Preclinical safety in beagles; type: in vivo; conditions: stated in introduction
[3] = Safety, adverse events, multiple ascending doses; type: in vivo, human; conditions: for AEs / Abdominal discomfort / Constipation / Decreased leukocyte count / Decreased lymphocyte count / Decreased neutrophil count / Dermatitis allergic / Dyspepsia / Increased ALT / Increased AST / Increased blood bilirubin / Increased blood creatinine / Lethargy / Mouth ulceration / Oropharyngeal pain / Sinus arrythmia / Upper respiratory tract infection / Increased blood cholesterol / Treatment discontinuation due to AEs / Increased blood triglycerides: n (%)
Procedure, shortened: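 Safety was monitored by vital signs, clinical laboratory tests, physical examination, 12-lead ECG, AEs and SAEs. AEs were coded with MedDRA 23.1 and graded by CTCAE 5.0. Subjects were discharged 6 days after the last dose, with a follow-up visit 8–14 days after the last dose. The safety set comprised randomized subjects who received active drug or placebo and had post-dose safety data.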

[4] = 18 subjects, MAD 200 to 600 mg for 10 days

SMILES: N#CN1C[C@H](n2nc(-c3ccc(Oc4ccc(Cl)cn4)cc3)c(C(N)=O)c2N)CCC12CC2 [SN1011, 5-amino-3-(4-((5-chloro-2-pyridinyl)oxy)phenyl)-1-((6R)-4-cyano-4-azaspiro[2.5]octan-6-yl)-1H-pyrazole-4-carboxamide]
- safety profile [1]: acceptable safety profile
- safety profile [2]: acceptable safety profile
- blood triglycerides increased [3, 4]: 33.3%
- leucocyte count decreased [3, 4]: 22.2%
- neutrophil count decreased [3, 4]: 27.8%
- number of AEs [3, 4]: 34
- subjects who experienced AEs [3, 4]: 66.7%
- subjects with at least a treatment-related AE (TRAE) ([3]; 18 subjects, MAD 200 to 600 mg, all grade 1 or 2): 61.1%
- AEs ([3]; MAD 200 mg QD, any grade): 3 (50.0)
- Abdominal discomfort ([3]; MAD 200 mg QD, any grade): 0
- Constipation ([3]; MAD 200 mg QD, any grade): 0
- Decreased leukocyte count ([3]; MAD 200 mg QD, any grade): 1 (16.7)
- Decreased lymphocyte count ([3]; MAD 200 mg QD, any grade): 0
- Decreased neutrophil count ([3]; MAD 200 mg QD, any grade): 1 (16.7)
- Dermatitis allergic ([3]; MAD 200 mg QD, any grade): 0
- Dyspepsia ([3]; MAD 200 mg QD, any grade): 0
- Increased ALT ([3]; MAD 200 mg QD, any grade): 1 (16.7)
- Increased AST ([3]; MAD 200 mg QD, any grade): 1 (16.7)
- Increased blood bilirubin ([3]; MAD 200 mg QD, any grade): 1 (16.7)
- Increased blood creatinine ([3]; MAD 200 mg QD, any grade): 0
- Lethargy ([3]; MAD 200 mg QD, any grade): 0
- Mouth ulceration ([3]; MAD 200 mg QD, any grade): 0
- Oropharyngeal pain ([3]; MAD 200 mg QD, any grade): 0
- Sinus arrythmia ([3]; MAD 200 mg QD, any grade): 0
- Upper respiratory tract infection ([3]; MAD 200 mg QD, any grade): 0
- Increased blood cholesterol ([3]; MAD 200 mg QD): 0
- Treatment discontinuation due to AEs ([3]; MAD 200 mg QD): 0
- AEs ([3]; MAD 400 mg QD, any grade): 4 (66.7)
- Abdominal discomfort ([3]; MAD 400 mg QD, any grade): 0
- Constipation ([3]; MAD 400 mg QD, any grade): 0
- Decreased leukocyte count ([3]; MAD 400 mg QD, any grade): 1 (16.7)
- Decreased lymphocyte count ([3]; MAD 400 mg QD, any grade): 0
- Decreased neutrophil count ([3]; MAD 400 mg QD, any grade): 2 (33.3)
- Dermatitis allergic ([3]; MAD 400 mg QD, any grade): 0
- Dyspepsia ([3]; MAD 400 mg QD, any grade): 0
- Increased ALT ([3]; MAD 400 mg QD, any grade): 0
- Increased AST ([3]; MAD 400 mg QD, any grade): 0
- Increased blood bilirubin ([3]; MAD 400 mg QD, any grade): 0
- Increased blood creatinine ([3]; MAD 400 mg QD, any grade): 2 (33.3)
- Increased blood triglycerides ([3]; MAD 400 mg QD, any grade): 2 (33.3)
- Lethargy ([3]; MAD 400 mg QD, any grade): 0
- Mouth ulceration ([3]; MAD 400 mg QD, any grade): 0
- Sinus arrythmia ([3]; MAD 400 mg QD, any grade): 1 (16.7)
- Upper respiratory tract infection ([3]; MAD 400 mg QD, any grade): 1 (16.7)
- Increased blood cholesterol ([3]; MAD 400 mg QD): 0
- Treatment discontinuation due to AEs ([3]; MAD 400 mg QD): 0
- AEs ([3]; MAD 600 mg QD, any grade): 5 (83.3)
- Abdominal discomfort ([3]; MAD 600 mg QD, any grade): 1 (16.7)
- Constipation ([3]; MAD 600 mg QD, any grade): 1 (16.7)
- Decreased leukocyte count ([3]; MAD 600 mg QD, any grade): 2 (33.3)
- Decreased lymphocyte count ([3]; MAD 600 mg QD, any grade): 1 (16.7)
- Decreased neutrophil count ([3]; MAD 600 mg QD, any grade): 2 (33.3)
- Dermatitis allergic ([3]; MAD 600 mg QD, any grade): 2 (33.3)
- Dyspepsia ([3]; MAD 600 mg QD, any grade): 1 (16.7)
- Increased ALT ([3]; MAD 600 mg QD, any grade): 1 (16.7)
- Increased AST ([3]; MAD 600 mg QD, any grade): 1 (16.7)
- Increased blood bilirubin ([3]; MAD 600 mg QD, any grade): 1 (16.7)
- Increased blood creatinine ([3]; MAD 600 mg QD, any grade): 0
- Increased blood triglycerides ([3]; MAD 600 mg QD, any grade): 2 (33.3)
- Lethargy ([3]; MAD 600 mg QD, any grade): 1 (16.7)
- Mouth ulceration ([3]; MAD 600 mg QD, any grade): 1 (16.7)
- Oropharyngeal pain ([3]; MAD 600 mg QD, any grade): 1 (16.7)
- Sinus arrythmia ([3]; MAD 600 mg QD, any grade): 0
- Increased blood cholesterol ([3]; MAD 600 mg QD): 0
- Treatment discontinuation due to AEs ([3]; MAD 600 mg QD): 0
- AEs ([3]; MAD All SN1011, N = 18): 12 (66.7)
- Abdominal discomfort ([3]; MAD All SN1011, N = 18): 1 (5.6)
- Constipation ([3]; MAD All SN1011, N = 18): 1 (5.6)
- Decreased leukocyte count ([3]; MAD All SN1011, N = 18): 4 (22.2)
- Decreased lymphocyte count ([3]; MAD All SN1011, N = 18): 1 (5.6)
- Decreased neutrophil count ([3]; MAD All SN1011, N = 18): 5 (27.8)
- Dermatitis allergic ([3]; MAD All SN1011, N = 18): 2 (11.1)
- Dyspepsia ([3]; MAD All SN1011, N = 18): 1 (5.6)
- Increased ALT ([3]; MAD All SN1011, N = 18): 2 (11.1)
- Increased AST ([3]; MAD All SN1011, N = 18): 2 (11.1)
- Increased blood bilirubin ([3]; MAD All SN1011, N = 18): 2 (11.1)
- Increased blood cholesterol ([3]; MAD All SN1011, N = 18): 0
- Increased blood creatinine ([3]; MAD All SN1011, N = 18): 2 (11.1)
- Increased blood triglycerides ([3]; MAD All SN1011, N = 18): 6 (33.3)
- Lethargy ([3]; MAD All SN1011, N = 18): 1 (5.6)
- Mouth ulceration ([3]; MAD All SN1011, N = 18): 1 (5.6)
- Oropharyngeal pain ([3]; MAD All SN1011, N = 18): 1 (5.6)
- Sinus arrythmia ([3]; MAD All SN1011, N = 18): 1 (5.6)
- Treatment discontinuation due to AEs ([3]; MAD All SN1011, N = 18): 0
- Upper respiratory tract infection ([3]; MAD All SN1011, N = 18): 1 (5.6)
